Assay results reported in PMC65698 (BMC Pharmacology, 2002).

How the values were obtained:
HL-60 cells [1] = assay: HL-60 cell differentiation assay; format: cell-based, human
Summary of the method: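 HL-60 cells grown in RPMI-1640 with 15% FBS, 50 U/mL penicillin and 0.5 mg/mL streptomycin; subcultured and treated at 2 × 10^5 cells/mL. Test compound added in DMSO or ethanol, with no media change or washout; 1 μM retinoic acid used as a reference retinoid. Aliquots mixed 1:1 with a solution of 1.0% BSA, 0.2% NBT and 1.0 μg/mL TPA, then incubated 45 min at 37°C. Purple-precipitate-positive cells scored by bright-field microscopy in a counting chamber; two observers each counted two fields of ≥200 cells per well.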

L1210/CPA cells = settings: 50 μM DEAB in vitro; cited from earlier work
[2] = HPLC assay for stability of retinal in culture media; format: physicochemical; settings: 10 μM retinal in RPMI 1640 plus 15% fetal bovine serum, 37°C, day 6, no cells
Summary of the method: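 Retinal (10 μM) incubated in cell-free RPMI 1640 with 15% FBS at 37°C for six days. Media sampled every 24 h and extracted with 50% butanol:50% acetonitrile (v/v): vortexed 60 s, centrifuged 2 min at 16,000 × g. Organic layer diluted 1:5 in acetonitrile and run on reverse-phase C18 HPLC. Retinal and retinoic acid detected at 360 nm (retention 10.0 and 7.7 min).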

human ALDH1A1 = target: T1, human ALDH1A1 (Homo sapiens, UniProt P00352); format: biochemical; settings: IC50 of DPAB, substrate propanal, 1 mM NAD, pH 8.4, mean ± average deviation
T1 sequence (P00352 1-501): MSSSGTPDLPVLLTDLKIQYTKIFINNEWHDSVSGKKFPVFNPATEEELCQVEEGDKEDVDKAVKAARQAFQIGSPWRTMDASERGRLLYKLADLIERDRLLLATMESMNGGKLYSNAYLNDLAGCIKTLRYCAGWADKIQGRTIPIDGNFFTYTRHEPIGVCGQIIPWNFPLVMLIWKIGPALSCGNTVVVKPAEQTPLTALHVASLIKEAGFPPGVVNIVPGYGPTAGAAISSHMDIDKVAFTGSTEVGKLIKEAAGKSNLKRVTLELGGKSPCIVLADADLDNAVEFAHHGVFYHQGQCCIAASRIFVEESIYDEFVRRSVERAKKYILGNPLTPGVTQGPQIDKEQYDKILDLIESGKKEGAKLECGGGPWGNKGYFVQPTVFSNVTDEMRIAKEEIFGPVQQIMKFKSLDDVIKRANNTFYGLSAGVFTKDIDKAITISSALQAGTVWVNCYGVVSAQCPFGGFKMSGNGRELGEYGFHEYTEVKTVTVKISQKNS

mouse ALDH1A1 = target: T2, mouse ALDH1A1 (Mus musculus, UniProt P24549); format: biochemical; settings: IC50 of DPAB, substrate propanal, 1 mM NAD, pH 8.4, mean ± average deviation
T2 sequence (P24549 1-501): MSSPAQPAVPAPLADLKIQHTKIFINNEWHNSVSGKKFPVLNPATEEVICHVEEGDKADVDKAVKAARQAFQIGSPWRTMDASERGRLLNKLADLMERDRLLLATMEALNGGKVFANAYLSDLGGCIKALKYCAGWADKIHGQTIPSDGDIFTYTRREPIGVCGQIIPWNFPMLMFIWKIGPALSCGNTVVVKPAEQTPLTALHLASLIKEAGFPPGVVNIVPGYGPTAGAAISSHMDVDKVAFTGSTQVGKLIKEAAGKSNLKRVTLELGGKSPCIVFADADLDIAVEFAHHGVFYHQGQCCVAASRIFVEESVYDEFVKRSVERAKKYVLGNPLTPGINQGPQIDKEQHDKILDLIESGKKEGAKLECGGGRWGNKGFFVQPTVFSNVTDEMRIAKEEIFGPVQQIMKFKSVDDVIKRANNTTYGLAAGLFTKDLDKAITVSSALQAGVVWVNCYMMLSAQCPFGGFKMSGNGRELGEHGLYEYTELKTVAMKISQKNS

HL-60 cells [3] = assay: HL-60 cell survival by Trypan blue dye exclusion; format: cell-based, human; settings: up to 144 hours
Summary of the method: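 HL-60 cells grown in RPMI-1640 with 15% FBS and penicillin/streptomycin, seeded at 2 × 10^5 cells/mL. Exposed to test compound (in DMSO or ethanol) for up to 144 h without media replacement or washout. Survival assessed by Trypan blue dye exclusion.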

ALDH1A1 = settings: dipropyl vs diethyl analog; cited from earlier work

For `CC1=C(/C=C/C(C)=C/C=C/C(C)=C/C(=O)O)C(C)(C)CCC1` [retinoic acid, all-trans retinoic acid], the “Cells differentiated to granulocytes (positive NBT staining)” value (HL-60 cells [1]; continuous exposure to 1 μM for 96 hours) was roughly 40%.
For `CCN(CC)c1ccc(C=O)cc1` [DEAB, 4-(N, N-diethylamino) benzaldehyde], the “Effect on resistance of L1210/CPA cells to 4-HC” value (L1210/CPA cells) is given as “abolished the tumor cells' resistance to 4-HC”.
For `CC1=C(/C=C/C(C)=C/C=C/C(C)=C/C=O)C(C)(C)CCC1` [all-trans retinal], the “Differentiation expressed as equivalent retinoic acid concentration” value (HL-60 cells [1]; exposure to 1 μM for 96 hours) was 0.05 to 0.1 µM and the “Retinal oxidized to retinoic acid in culture media” value [2] was “less than 1%”.
For `CCCN(CCC)c1ccc(C=O)cc1` [DPAB, 4-(N,N-dipropylamino)benzaldehyde], the IC50 (human ALDH1A1) was 140 ± 40 nM, the IC50 (mouse ALDH1A1) was 40 ± 10 nM and the “Effect on cell viability” value (HL-60 cells [3]) was “nor did it affect cell viability”. The “Effect on induction of differentiation by retinoic acid” value (HL-60 cells [1]; 1 μM retinoic acid + 50 μM DPAB) was “did not alter the induction of differentiation by retinoic acid” and the “Efficacy for inhibition of ALDH1A1 relative to DEAB” value (ALDH1A1) was 10 fold.
